Screening data (PubChem BioAssay)
CASP6 VEID inh – inhibitors of human caspase-6; inhibition, % at 12.5 µM; AID 686996; purified caspase-6, Z-VEID-R110 cleavage fluorescence; 350,000 tested, 0.53% active;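 active means mean inhibition across replicates at least about 35%, with every replicate also reaching that limit, limit read from the data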;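 further: 0% = median of neutral control wells and 100% = no fluorescence left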
Target sequence (P55212 24-179 limits assumed): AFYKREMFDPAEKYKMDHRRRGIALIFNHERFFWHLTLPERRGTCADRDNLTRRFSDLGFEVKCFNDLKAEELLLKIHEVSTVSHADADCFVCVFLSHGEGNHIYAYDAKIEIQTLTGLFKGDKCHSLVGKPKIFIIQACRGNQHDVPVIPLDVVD
Target sequence (P55212 194-293 limits assumed): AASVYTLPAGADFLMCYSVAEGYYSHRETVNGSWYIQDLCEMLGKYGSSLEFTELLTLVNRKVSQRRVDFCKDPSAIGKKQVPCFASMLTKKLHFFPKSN
SIRT5 block – sirtuin-5 (human) deacylase inhibition; Q9NXA8; Purified SirT5, succinyl-peptide AMC, trypsin-coupled fluorescence; inhibition, % at 15 µM; 330,000 tested, 1.1% active; AID 652115; in the data active means inhibition above about 15%
NSD2 HMT inh – NSD2 (human) methyltransferase inhibition; O96028; NSD2 peptide methylation, AlphaScreen, 120 min; inhibition, % at 12.5 µM; 310,000 tested, 0.54% active; in the data active means inhibition above about 50%
UCH37 inh – inhibitors of human deubiquitinating enzyme UCH37 | AID 588478 | inhibition, % (concentration not given with the values) | purified proteasome/UCH37, Ub-AMC cleavage fluorescence | Q9Y5K5 | 330,000 tested, 0.33% active;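 active means mean inhibition over replicate wells above about 20%, limit read from the data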;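 further: 0% = compound-free wells with enzyme and 100% = wells lacking proteasome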
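assay system = human UCH37 enzyme supplied as purified proteasome complex | amount = proteasome at 0.15 nM in the dispensed enzyme solution | schedule = 30 min compound-proteasome preincubation then 25 min substrate reaction, room temperature | measured by = fluorescence, ex 355 nm, em 460 nm | benchmarks = no-proteasome wells (full inhibition) and compound-free wells (no inhibition)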
FGF22 binding – shifts melting point of recombinant human FGF22; activity (Tm shift, normalised), % at 9.99 µM; recombinant FGF22 thermal shift, SYPRO orange fluorescence; percent of sucrose octasulfate shift, DMSO zero; Q9HCT0; 340,000 tested, 1.5% active;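 active means mean Tm shift, scaled 0 neutral to 100 positive control, at about 1.3% or above, every replicate too, limit read from the data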
Target sequence (Q9HCT0 whole entry, looked up): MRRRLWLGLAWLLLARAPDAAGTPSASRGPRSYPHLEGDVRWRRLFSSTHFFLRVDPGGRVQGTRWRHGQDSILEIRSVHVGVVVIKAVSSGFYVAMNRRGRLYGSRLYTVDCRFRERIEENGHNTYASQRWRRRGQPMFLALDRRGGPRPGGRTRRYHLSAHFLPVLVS
Starred values were filed as active, the others as inactive; . = no result shown; ! = not active in a repeat. Sampled rows, rich in hits. Any-hit rate of the full collection: about 2.6%.

SMILES	CASP6 VEID inh	SIRT5 block	NSD2 HMT inh	UCH37 inh	FGF22 binding
C[C@H](CO)N1C[C@H](C)[C@H](CN(C)Cc2cncnc2)Oc2ncc(-c3cccc(C#N)c3)cc2C1=O	1	-6	.	.	0
Cc1cc(NC(=O)CSc2ccc3nnc(CCNS(=O)(=O)c4ccccc4)n3n2)no1	2	1	-2	2	44*
CCOC(=O)N1CCN(C(=O)c2cc3ccccc3o2)CC1	-1	1	-4	2	0
C[C@@H]1CN([C@@H](C)CO)C(=O)Cc2cc(NS(=O)(=O)c3cccs3)ccc2O[C@@H]1CN(C)Cc1ccc(Cl)c(Cl)c1	-2	6	.	.	0
CCC(=O)N(C)C[C@@H]1Oc2cc(C#CCOC)ccc2S(=O)(=O)N([C@@H](C)CO)C[C@H]1C	1	1	.	.	0
CCC(=O)NC(c1cccs1)c1cc([N+](=O)[O-])c2cccnc2c1O (stereo not drawn)	20	24*	-2	20*	0
Cc1ccc(C(=O)OC(C)CN2CCN(C)CC2)cc1 (stereo not drawn)	0	22*	-4	4	0
CCOC(=O)c1c(C)oc2c1c(C(c1ccccc1)N1CCOCC1)c(O)c1ccccc12 (stereo not drawn)	.	.	0	-9	.
COc1cc(/C=C2\SC(=O)NC2=O)ccc1Oc1ccc([N+](=O)[O-])cc1[N+](=O)[O-]	39*	5	.	3	0
O=C1NCCN1Cc1ccc(Cl)cc1	-1	0	-1	2	44*
CCOc1ccc(CNC(=O)CCCC(=O)n2ncc3cc(C)ccc32)cc1	-1	15*	.	4	0
C=CCN1N=C(/C=C/c2ccc(OC)cc2)CCC1=O	0	2	-1	10	0
COc1ccc(Sc2nc(-c3ccccc3)ncc2C(=O)O)cc1	3	-1	0	2	43
CC1(C)CC(=O)c2c(-c3cccnc3)n[nH]c2C1	5	15*	-2	1	.
CC1CCCCC1NC(=O)COC(=O)c1cc(=O)[nH]c2ccccc12 (stereo not drawn)	1	2	-1	-17	0
CC=Cc1ccc2n(c1=O)C[C@@H]1[C@@H](CO)[C@H](C(=O)N[C@H](C)c3ccccc3)[C@H]2N1Cc1ccncc1 (mixture of isomers)	4	-13	.	.	0
COc1ccc(NC(=O)Nc2cnccn2)cc1	8	-3	.	4	0
COc1cccc(-n2nnc3c(=O)n(CC(=O)NCC4CCCO4)cnc32)c1 (stereo not drawn)	2	16*	.	6	0
Cc1cc(N2C(=O)C(O)=C(C(=O)c3cc4ccccc4o3)C2c2ccc(Br)cc2)no1 (stereo not drawn)	48*	25*	-4	.	0
C[C@H]1CN([C@@H](C)CO)C(=O)c2cc(NS(=O)(=O)c3cccs3)ccc2O[C@H]1CN(C)Cc1ccccc1	0	4	.	.	0
O=C(CN1C(=O)C(=O)c2ccccc21)OCN1C(=O)c2ccccc2C1=O	4	-5	2	4	43*
CC(C)n1cc(/C=C2\NC(=O)N(c3cccc(Cl)c3)C2=O)c2ccccc21	-1	0	0	-6	.
CC1CCN(Cc2c(C(=O)NN=Cc3ccc(OC(C)C)cc3)nnn2-c2nonc2N)CC1	.	.	.	1	.
COc1ccc(S(=O)(=O)N2C[C@@H](O)COC[C@H]3O[C@H](CC(=O)NCc4ccc(Cl)c(Cl)c4)CC[C@@H]32)cc1	-4	6	.	.	0
CN(C)C(=O)C[C@@H]1CC[C@H](NS(=O)(=O)c2ccccc2)[C@H](CO)O1	1	2	.	.	0
SMILES	CASP6 VEID inh	SIRT5 block	NSD2 HMT inh	UCH37 inh	FGF22 binding
C[C@H]1CN([C@@H](C)CO)C(=O)c2ccccc2-c2ccccc2CO[C@H]1CN(C)Cc1ccccc1C(F)(F)F	-2	17*	.	.	-1
CN(C)C(=O)C[C@@H]1CC[C@@H]2[C@H](COc3ccc(NC(=O)c4ccc(F)c(F)c4)cc3C(=O)N2C)O1	0	16*	.	.	0
COc1ccc2c3c([nH]c2c1)[C@@H](CO)N(Cc1ccccc1F)CC31CCN(C(=O)C2CCOCC2)CC1	1	-2	.	.	0
COc1ccc(OC)c(S(=O)(=O)NCCc2ccccc2)c1	-2	15*	0	-1	0
C[C@@H]1CCCCO[C@@H](CN(C)Cc2ccc(C(=O)Nc3ccccc3N)cc2)[C@@H](C)CN([C@H](C)CO)C(=O)c2cc(NC(=O)c3ccncc3)ccc2O1	-3	6	.	.	0
C[C@H](NC(=O)C[C@@H]1C=C[C@H](NC(=O)C2CCC2)[C@@H](CO)O1)c1ccccc1	0	4	.	.	0
COc1ccc(CN(C)C[C@H]2Oc3c(NS(=O)(=O)c4ccc(F)cc4)cccc3C(=O)N([C@@H](C)CO)C[C@@H]2C)cc1	2	-3	.	.	0
C[C@H](CO)N1C[C@H](C)[C@@H](CN(C)CC2CCOCC2)Oc2ncc(-c3cccc(F)c3)cc2C1=O	.	1	.	.	.
CC(C)(C)N(Cc1ccccc1)C(=O)COC(=O)c1ccc([N+](=O)[O-])o1	45*	-2	15	4	0
COc1ccc(/C=C2\SC(=S)NC2=O)cc1OS(=O)(=O)c1ccc(NC(C)=O)cc1	40*	0	17	4	0
CC(OC(=O)/C=C/c1ccccc1)C(=O)Nc1ccc2c(c1)OCCO2 (stereo not drawn)	0	20*	0	1	0
NC(=NO)c1ccccc1N1CCC(Cc2ccccc2)CC1	.	.	.	1	.
O=C(NN=Cc1ccc2c(c1)OCCO2)c1ccncc1	.	.	.	7	.
O=C(CC1S/C(=N/N=C/C=C/c2ccccc2)NC1=O)Nc1ccc(C(=O)O)cc1 (stereo not drawn)	5	0	1	20*	43
Cc1ccc(S(=O)(=O)Nc2ccc3c(c2)C(=O)N([C@@H](C)CO)C[C@H](C)[C@@H](CN(C)S(=O)(=O)c2ccc(Cl)cc2)OCCCC[C@@H](C)O3)cc1	.	.	.	.	28*
C[C@@H]1CCCCO[C@@H](CN(C)C(=O)Nc2cccc3ccccc23)[C@H](C)CN([C@H](C)CO)C(=O)c2cc(NC(=O)C3CCCCC3)ccc2O1	1	10	.	.	0
C[C@@H]1CCCCO[C@H](CN(C)S(=O)(=O)c2ccc(Cl)cc2)[C@@H](C)CN([C@@H](C)CO)C(=O)c2cc(NS(=O)(=O)c3ccc(F)cc3)ccc2O1	-8	0	.	.	0
CCc1nc2sccc2c(=O)n1N	2	0	6	3	43*
COc1ccc(Cc2c(-c3cccc(Cl)c3)nc3ccc(C)cn23)c(C)c1	0	22*	.	.	0
CCS(=O)(=O)N1CC(=O)N2[C@H](CO)[C@H](c3ccc(C4=CCCCC4)cc3)[C@@H]2C1	.	22*	.	.	.
CO[C@H]1CN(C)C(=O)c2ccc(NC(=O)Nc3cc(Cl)cc(Cl)c3)cc2OC[C@@H](C)NC[C@@H]1C	0	1.4*	.	.	-1
O=C(N/N=C/c1cc(Br)c(Br)s1)c1ccncc1	-2	2	-2	.	44*
O=C(Cn1cc(COc2c(Br)cc(F)cc2Br)nn1)c1ccc(O)cc1	1	-7	.	.	0
COc1ccc(CCNC(=O)c2cc3cccc(OC)c3oc2=O)cc1OC	44*	-1	0	3	0
C[C@H](CO)N1C[C@H](C)[C@@H](CN(C)S(=O)(=O)c2ccccc2F)Oc2ncc(C#Cc3cccnc3)cc2C1=O	36*!	-5	.	.	0
O=C(Nc1cccc(-c2cn3ccccc3n2)c1)c1cc2ccccc2oc1=O	-5	19*	-2	3	0
C[C@H](CO)N1C[C@H](C)[C@@H](CN(C)Cc2ccc(C(F)(F)F)cc2)OCCCC[C@H](C)Oc2ccc(NS(=O)(=O)c3ccc(Cl)cc3)cc2C1=O	-3	19*	.	.	-1
CC(C)C(=O)Nc1nnc(SCC(=O)Nc2ccc3c(c2)OCCO3)s1	12	0	-3	4	1.4*
CCC(=O)c1ccccc1OCCN1C(=O)NC(C)(C)C1=O	2	-1	2	6	0
